Screens as filed in PubChem BioAssay.
sPLA2-III inh – Inhibits HGIII-sPLA2 liposome hydrolysis, primary screen; actives 0.56% (n = 370,000); QFRET BODIPY PC-A2 liposome hydrolysis, fluorescence; Q9NZ20; inhibition, % at 12.2 µM;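 active = inhibition above mean plus 3 SD of compounds lying within the high and low control bounds, cut at about 19% in these data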
Target sequence (Q9NZ20 whole entry, looked up): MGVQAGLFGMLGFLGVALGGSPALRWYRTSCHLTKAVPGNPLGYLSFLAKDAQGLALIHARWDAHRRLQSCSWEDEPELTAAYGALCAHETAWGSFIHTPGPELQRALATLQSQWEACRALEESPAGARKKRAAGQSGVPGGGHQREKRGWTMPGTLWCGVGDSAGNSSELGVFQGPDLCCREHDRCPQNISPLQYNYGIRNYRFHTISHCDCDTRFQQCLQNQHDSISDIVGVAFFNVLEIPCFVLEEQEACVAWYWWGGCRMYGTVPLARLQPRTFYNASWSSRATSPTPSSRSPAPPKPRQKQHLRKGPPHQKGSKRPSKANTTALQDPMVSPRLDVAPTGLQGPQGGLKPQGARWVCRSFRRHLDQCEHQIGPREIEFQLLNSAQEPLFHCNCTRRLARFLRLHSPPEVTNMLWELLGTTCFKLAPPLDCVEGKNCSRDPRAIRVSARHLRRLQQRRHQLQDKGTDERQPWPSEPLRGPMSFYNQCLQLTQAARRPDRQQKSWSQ
ASAP1 inh – ASAP1 ArfGAP inhibition | ASAP1-stimulated ARF1 GTP hydrolysis, GDP FP detection | AID 624377 | actives 0.19% (n = 360,000) | inhibition, % at 16.5 µM | Q9ULH1; in the data active = inhibition above about 25%
ARFGAP1 inhibitor – rat ARFGAP1 inhibition; Q62848; Arfgap1-stimulated ARF1 GTP hydrolysis, GDP FP detection; inhibition, % at 16.5 µM; actives 0.26% (n = 360,000); AID 651572;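 active = inhibition above a per-plate limit, mean inhibition of low control wells plus 3 SD, cut at about 25% in these data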
Target sequence (Q62848 1-136 limits assumed): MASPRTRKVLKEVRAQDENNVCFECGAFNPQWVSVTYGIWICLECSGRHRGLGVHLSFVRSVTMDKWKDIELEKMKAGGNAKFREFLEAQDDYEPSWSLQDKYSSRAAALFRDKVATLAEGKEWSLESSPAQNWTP
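System: truncated rat Arfgap1 GAP domain / Medium: HEPES-based buffer, pH 7.5 / Also added: N-terminally truncated human ARF1-GTP substrate / Incubation: enzyme reaction 120 min at 25 °C after 20 min preincubation / Measured by: FP of antibody-bound GDP Alexa 633 tracer, ex 620/em 688 nm / Replicates: singlicate, each compound tested once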
Calb FLC – C. albicans growth modulation with fluconazole | AID 1979 | actives 0.57% (n = 300,000) | C. albicans CaCi-2 + fluconazole, Alamar Blue growth, 48 h | growth inhibition, % (no concentration beside the values);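 active = growth inhibition above about 58% in most replicates, limit read from the data, passing the limit was not always enough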;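 note: all wells also contain fluconazole at 8 µg/ml as a sub-toxic cotreatment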
SKKanGAS inh – SKKanGAS growth inhibition; S. pyogenes SKKanGAS, kanamycin growth, BacTiter-Glo, 6 h; inhibition, % at 7.5 µM; actives 1.3% (n = 300,000); AID 1662;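 active = mean replicate score, as percent of positive control median, at least 50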;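 note: strain carries kanamycin resistance gene driven by streptokinase promoter and grows in 40 µg/ml kanamycin; loss of luminescence reflects streptokinase promoter inhibition or plain growth inhibition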
Hits are given with their value; n = inactive; u = inconclusive; x = not tested or not shown. Shown are actives, neighbours in structure and some others; about 2.3% of the full set was active somewhere.

SMILES | sPLA2-III inh | ASAP1 inh | ARFGAP1 inhibitor | Calb FLC | SKKanGAS inh
CCCCOc1ccc(/C=C/C(=O)Nc2ccc(C(N)=O)cc2)cc1 | n | n | n | u | n
CC(C)n1nc(C(=O)Nc2nnc(SCc3c(Cl)cccc3Cl)s2)c2ccccc2c1=O | n | n | n | n | 64
C/C=C/C=C/C(=O)c1cc(C)c(OC(=O)CNC(=O)OC(C)(C)C)c(C)c1O | n | n | n | x | x
CN1C(=O)C[C@@](C#N)(C(=O)Nc2nc3ccc(F)cc3s2)[C@H]1c1ccccc1 | n | x | x | x | x
COc1cc(/C=C/c2ccc3cccc(O)c3n2)cc(Br)c1OC | n | n | n | n | 100
O=C(NN=C1c2ccccc2-c2ccccc21)c1cccc(Br)c1 | n | n | n | n | 72
O=C(NCCc1c[nH]c2ccccc12)[C@H](Cc1c[nH]c2ccccc12)NC1(C(=O)NC2CCCCC2)CCCCCCC1 | n | x | x | x | x
COc1cc(OC)c(NC(=S)NCc2ccccc2)cc1Cl | n | n | n | 125.5 | x
COc1cccc(CN(C)C[C@@H]2OCc3cnnn3CCCC(=O)N([C@@H](C)CO)C[C@H]2C)c1 | n | n | n | x | x
Clc1ccccc1Sc1ccc(-c2ccccn2)s1 | n | n | n | n | 62
CCOC(=O)CCC(=O)O[C@H]1[C@H](O[C@@H]2[C@@H](C)[C@H](O[C@H]3C[C@@](C)(OC)[C@@H](O)[C@H](C)O3)[C@@H](C)C(=O)O[C@H](CC)[C@@](C)(O)[C@H](O)[C@@H](C)C(=O)[C@H](C)C[C@@]2(C)O)O[C@H](C)C[C@@H]1N(C)C | n | n | n | n | 104.7
O=C1/C(=N\S(=O)(=O)c2cccs2)C([n+]2ccccc2)=C([O-])c2ccccc21 | n | n | n | n | n
Cc1noc(NS(=O)(=O)c2ccc(NC(=O)c3oc4ccc(Cl)cc4c3C)cc2)c1C | n | n | n | n | 64
COC(=O)C1=C(C)N(C)C(=NCC2CC2)NC1c1ccc(F)cc1 (stereo unspecified) | n | n | n | x | x
COC(=O)C[C@@H]1CC[C@@H]2[C@@H](COc3ccc(NC(=O)Nc4cccc(Cl)c4)cc3C(=O)N2C)O1 | n | x | x | x | x
CC(=O)C1=C(C)NC(SCC(=O)c2ccc(Cl)c(Cl)c2)=C(C#N)C1c1ccco1 (stereo unspecified) | n | n | n | n | 56.1
Cc1nn(-c2ccccc2)nc1C(=O)c1c(C)[nH]n(-c2ccccc2)c1=O | n | n | n | n | 61
O=C(CSc1nnc(COc2ccccc2)n1-c1ccccc1)Nc1ccc2c(c1)OCCO2 | n | x | x | x | x
N#Cc1ccc(-c2csc(NNC(=O)c3ccccc3)n2)cc1 | 38.9 | n | n | n | n
COc1ccc(C(=O)N2CCCc3ccccc32)cc1Br | n | n | n | n | n
Cc1ccc(CNC[C@@]23CO[C@H](c4ccc(Cl)cc4)N2[C@@H](c2ccc(Cl)cc2)SC3)o1 | n | x | x | x | x
CC(C)N1CCc2c(-c3nc4ccccc4s3)csc2C1 | n | x | x | x | x
CN1CC2([N+](=O)[O-])CC=C(OCCO)C([N+](=O)[O-])(C1)C2 (stereo unspecified) | n | n | n | 113 | n
COc1cccc(/C=C2\CC3(OC(=O)C4CCCCC4)CCCN2C3)c1 (stereo unspecified) | n | x | x | x | x
CC(C)(C)c1nnc(N/N=C/c2cc(Br)ccc2O)n(N)c1=O | n | n | n | n | 78
SMILES | sPLA2-III inh | ASAP1 inh | ARFGAP1 inhibitor | Calb FLC | SKKanGAS inh
Cc1cc(C)nc(NC(=S)Nc2ccc(F)cc2F)c1 | n | n | n | n | n
Oc1ccccc1N=Cc1c(O)ccc2oc3c(c12)CCCC3 | n | n | n | n | 85
CCc1cc2c(=O)[nH]c(Cc3ccc(OC)cc3)nc2s1 | n | n | n | n | n
Nc1nc(CN2CCCCCC2)nc(Nc2ccccc2)n1 | n | n | n | n | n
Nc1nc2ncc(CNc3ccc(C(=O)N[C@@H](CCC(=O)O)C(=O)O)cc3)nc2c(=O)[nH]1 | n | n | n | n | n
COC(=O)C1=C(C)N(Cc2ccccc2C(F)(F)F)C(=NCc2ccccc2)NC1c1cccc(C(F)(F)F)c1 (stereo unspecified) | n | n | n | x | x
CCN1Cc2nnn(CC3CCCCC3)c2-c2ccccc2S1(=O)=O | n | x | x | x | x
Clc1ccc2c(c1)C(c1cccs1)=NNC(c1cccnc1)=N2 | n | n | n | 90 | n
CCOc1cc(C(C(=O)NCC2CCCO2)N(C(=O)Cn2nnc3ccccc32)c2ccc(OC)c(OC)c2)ccc1O (stereo unspecified) | n | n | n | n | n
CCCC(C)C(=O)NC1CCCCN(Cc2ccccc2C)C1=O (stereo unspecified) | n | x | x | x | x
O=C(Oc1c(CN2CCOCC2)cc(Cl)c2cccnc12)c1ccccc1F | n | n | n | 102 | n
CO[C@H]1C=CO[C@@]2(C)Oc3c(C)c(O)c4c(O)c(c5c(nc6cc(C)ccn65)c4c3C2=O)NC(=O)C(C)=CC=C[C@H](C)[C@H](O)[C@@H](C)[C@@H](O)[C@@H](C)[C@H](OC(C)=O)[C@@H]1C | x | x | x | x | 104.7
O=C(SCc1c(O)c2ccccc2oc1=O)c1ccccc1 | n | n | n | x | x
COC(=O)C1=C(C)N(Cc2cccc(C(F)(F)F)c2)C(=NCc2ccc(C(F)(F)F)cc2)NC1c1cccc(C(F)(F)F)c1 (stereo unspecified) | n | n | n | x | x
COC(=O)c1cccc(Cn2ccc3ccc(-c4ccc5ccn(C(=O)C6CCC6)c5c4)cc32)c1 | n | x | x | x | x
C/C(=N\NC(=O)c1cc(-c2ccccc2)nc2ccccc12)c1ccc(Cl)cc1 | n | x | x | x | x
COCCN1C(=O)C2=C(C1=O)C1N(C)c3ccccc3[C@@]13C[C@@H](CO)N(C(C)=O)C3=N2 (stereo partly specified) | n | x | x | x | x
CC(Oc1ccc(Br)cc1)C(=O)Nc1nc(-c2ccccn2)cs1 (stereo unspecified) | n | n | n | n | 87
COc1cc([N+](=O)[O-])cc(/C=N/NC(=O)c2cc(-c3ccccc3)nc3ccccc23)c1O | n | n | n | 89 | 95
O=C1C(Nc2ccc(O)cc2)=C/C(=N/S(=O)(=O)c2cccs2)c2ccccc21 | n | 31.9 | n | n | 87.3
Cc1nn(-c2ccccc2)c(C)c1/C=N/NC(=O)c1cc(C23CC4CC(CC(C4)C2)C3)[nH]n1 | n | n | n | n | 64
CC1CCCC(NC(=S)Nc2ccc(SC(F)F)cc2)C1C (stereo unspecified) | n | n | n | n | 108.2
COC(=O)[C@]12CCCCC=C1N(Cc1ccc(OC)cc1)C(=O)[C@@H]2CC(=O)NCc1ccccc1 | n | x | x | x | x
COC(=O)[C@]12C[C@H](CC(=O)NCc3cccs3)C(=O)N(Cc3ccccc3)C1=C[C@H](C(C)C)O[C@@H]2C1CC1 | n | n | n | x | x
COC(=O)[C@]12C[C@H](CC(=O)N3CCCC3)C(=O)N(CCc3ccc(OC)c(OC)c3)C1=C[C@H](C(C)(C)C)O[C@@H]2C | n | x | x | x | x
Cc1ccc(C(=O)Nc2nc(-c3ccccn3)cs2)o1 | n | n | n | n | 77
CCOC(=O)[C@@H](NC(=O)[C@@H]1CC=C[C@@H]2CCN(Cc3ccc(Cl)cc3)C(=O)[C@@H]21)C(C)C | n | x | x | x | x
O=c1[nH]c(=S)[nH]nc1Cc1ccc(Cl)c(Cl)c1 | n | n | n | 91 | n
